Results on three compounds are retold here after ChEMBL document CHEMBL1255243, “Resistance of Porphyromonas gingivalis ATCC 33277 to direct killing by antimicrobial peptides is protease independent” (2008).

Active and inactive are the calls of the source. No cut-off for these calls is given here. Where only a bound is given, the exact number is not on record here.

Test [1] has as its system Streptococcus mutans. In words: Antibacterial activity against Streptococcus mutans assessed as growth inhibition at 5 ug/ml following preincubation of compound with supernatant of Porphyromonas gingivalis ATCC 33277.
The test system of test [2] is Streptococcus mutans. In words: Antibacterial activity against Streptococcus mutans ATCC 27351 assessed as growth inhibition at 5 ug/ml following preincubation of compound with supernatant of Porphyromonas gingivalis ATCC 33277. The class given is functional, organism-based. Summed up:
(§1)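 Stationary-phase P. gingivalis or A. actinomycetemcomitans cultures were spun 10 min at 10,000 × g and the supernatant filter-sterilised (0.2 μm). Peptide was preincubated with 20% (final) filtrate for varying times. It was then added to S. mutans (overnight culture diluted 1:10 in BHI, bath-sonicated 1 min), grown at 37°C in 5% CO2, and read at OD650. % inhibition: no-peptide = 0%, fresh-medium-preincubated peptide = 100%. Mean ± SD, three independent experiments.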

Test [3] relates to Porphyromonas gingivalis. Description: Binding affinity to membranes of Porphyromonas gingivalis KDP136 using Alexa Fluor-labeled compound at 0.8 mg/ml by fluorimetric assay.
The subject of test [4] is Porphyromonas gingivalis. Description: Antibacterial activity against Porphyromonas gingivalis ATCC 33277. The class given is functional, organism-based. Put shortly: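 Increasing amounts of peptide were added to a growing anaerobic P. gingivalis culture. Percent growth inhibition was calculated relative to untreated cells (0%). Means ± SD of three independent experiments.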

The subject of test [5] is Streptococcus mutans. Description: Antibacterial activity against Streptococcus mutans assessed as growth inhibition at 5 ug/ml following preincubation of compound with supernatant of Aggregatibacter actinomycetemcommitans ATCC 29523.
For test [6], the system named is Streptococcus mutans. Description: Antibacterial activity against Streptococcus mutans ATCC 27351 assessed as growth inhibition at 5 ug/ml following preincubation of compound with supernatant of Aggregatibacter actinomycetemcommitans ATCC 29523. The class given is functional, organism-based. Put shortly: as §1
Test [7] relates to Streptococcus mutans. Description: Antibacterial activity against Streptococcus mutans assessed as growth inhibition at 40 ug/ml following preincubation of compound with supernatant of Aggregatibacter actinomycetemcommitans ATCC 29523.
Test [8] relates to Streptococcus mutans. In words: Antibacterial activity against Streptococcus mutans ATCC 27351 assessed as growth inhibition at 40 ug/ml following preincubation of compound with supernatant of Porphyromonas gingivalis ATCC 33277. The class given is functional, organism-based. Summed up:
as §1

Test [9] has as its system Streptococcus mutans. In words: Antibacterial activity against Streptococcus mutans assessed as growth inhibition at 40 ug/ml following preincubation of compound with supernatant of Porphyromonas gingivalis ATCC 33277.
Test [10] concerns Streptococcus mutans. Description: Antibacterial activity against Streptococcus mutans ATCC 27351 assessed as growth inhibition at 40 ug/ml following preincubation of compound with supernatant of Aggregatibacter actinomycetemcommitans ATCC 29523. The class given is functional, organism-based. Summed up:
as §1

Test [11] concerns Streptococcus mutans. Description: Antibacterial activity against Streptococcus mutans ATCC 27351 assessed as growth inhibition at 100 ug/ml following preincubation of compound with supernatant of Aggregatibacter actinomycetemcommitans ATCC 29523. The class given is functional, organism-based. Summed up:
(§2)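 Peptide at 100 μg/ml incubated with filter-sterilized stationary-phase culture supernatant (20% final) for set times; 10 µl added to 190 µl S. mutans overnight culture diluted 1:10 in BHI and sonicated 1 min; grown at 37°C, 5% CO2; OD650 read; % inhibition relative to no-peptide (0%) and medium-preincubated peptide (100%); three experiments in triplicate, mean ± SD.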

Test [12] has as its system Porphyromonas gingivalis. Description: Antibacterial activity against protease deficient Porphyromonas gingivalis KDP136. The class given is functional.
Test [13] deals with Streptococcus mutans. Description: Antibacterial activity against Streptococcus mutans ATCC 27351 assessed as growth inhibition at 100 ug/ml following preincubation of compound with supernatant of Porphyromonas gingivalis ATCC 33277. The class given is functional, organism-based. Summed up:
as §2

In test [14] the test system is Escherichia coli. Description: Antibacterial activity against Escherichia coli ATCC 25922 assessed as growth inhibition at 100 ug/ml following preincubation of compound with supernatant of Aggregatibacter actinomycetemcommitans ATCC 29523. The class given is functional, organism-based. Summed up: (§3)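 Peptide preincubated with filter-sterilized stationary-phase culture supernatant (20% final) for set times, then 10 µl added to 190 µl E. coli overnight culture (diluted 1:5,000 in BHI, sonicated 1 min); peptide 100 μg/ml final on cells; aerobic growth; OD650 read; % inhibition relative to no-peptide (0%) and medium-preincubated peptide (100%); three independent experiments in triplicate, mean ± SD.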

The test system of test [15] is Escherichia coli. In words: Antibacterial activity against Escherichia coli ATCC 25922 assessed as growth inhibition at 100 ug/ml following preincubation of compound with supernatant of Porphyromonas gingivalis ATCC 33277. The class given is functional, organism-based. Put shortly: as §3

With H-ALWKTLLKKVLKAAA-NH2, the outcome with Streptococcus mutans [1], in the test on Streptococcus mutans [2], in the test on Porphyromonas gingivalis [3] and with Porphyromonas gingivalis [4] was inactive. Also, the result in the test with Streptococcus mutans [5] and with Streptococcus mutans [6] was Active.
In the case of H-KRLFKKLLFSLRKY-NH2, the outcome with Streptococcus mutans [7] and in the test on Streptococcus mutans [10] was Active. Further, the outcome in the test on Streptococcus mutans [8] and in the test on Streptococcus mutans [9] was inactive.
Take `CC[C@H](C)[C@H](NC(=O)[C@H](CCCCN)NC(=O)[C@H](CCC(=O)O)NC(=O)[C@H](CCCCN)NC(=O)[C@H](CO)NC(=O)[C@H](CCCCN)NC(=O)[C@H](CCCNC(=N)N)NC(=O)[C@H](Cc1ccccc1)NC(=O)[C@H](Cc1ccccc1)NC(=O)[C@H](CC(=O)O)NC(=O)CNC(=O)[C@H](CC(C)C)NC(=O)[C@@H](N)CC(C)C)C(=O)NCC(=O)N[C@@H](CCCCN)C(=O)N[C@@H](CCC(=O)O)C(=O)N[C@@H](Cc1ccccc1)C(=O)N[C@@H](CCCCN)C(=O)N[C@@H](CCCNC(=N)N)C(=O)N[C@H](C(=O)N[C@H](C(=O)N[C@@H](CCC(N)=O)C(=O)N[C@@H](CCCNC(=N)N)C(=O)N[C@H](C(=O)N[C@@H](CCCCN)C(=O)N[C@@H](CC(=O)O)C(=O)N[C@@H](Cc1ccccc1)C(=O)N[C@@H](CC(C)C)C(=O)N[C@@H](CCCNC(=N)N)C(=O)N[C@@H](CC(N)=O)C(=O)N[C@@H](CC(C)C)C(=O)N[C@H](C(=O)N1CCC[C@H]1C(=O)N[C@@H](CCCNC(=N)N)C(=O)N[C@H](C(=O)N[C@@H](CCC(=O)O)C(=O)N[C@@H](CO)C(=O)O)[C@@H](C)O)C(C)C)[C@@H](C)CC)C(C)C)[C@@H](C)CC` [CATHELICIDIN]: the result in the test on Streptococcus mutans [11] and in the test on Escherichia coli [14] was Active. Moreover, in the test with Porphyromonas gingivalis [12], the MIC (usually the lowest concentration that inhibits growth of the organism) was more than 200 µg/mL. Besides, the outcome in the test on Streptococcus mutans [13] and in the test on Escherichia coli [15] was inactive.
